A selection: hits, their analogues and other compounds. The true share with any hit is near 4.6%.
CHO parental Ca – counter-screen for OX1R antagonists: effect in parental CHO cells | inhibition, % at 5.6 µM | 0.63% of 330,000 active | parental CHO-K1, ATP-induced calcium, Fluo-8 fluorescence | AID 463079;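 active = inhibition above that plate's mean sample inhibition plus 3 SD, cut at about 26% in these data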;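 also: 0% = ATP-challenged DMSO wells and 100% = DMSO wells without ATP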
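Test system: parental CHO cells; detection: calcium-sensitive Fluo-8 fluorescence; evaluation: percent inhibition of calcium signal; also added: ATP as calcium-mobilizing challenge; repeats: one well per compound; control set: ATP-challenged DMSO wells low, unchallenged DMSO wells high; compound: single nominal dose of 5.6 µM per compound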
TAAR1 antag – human TAAR1 antagonism | Q96RJ0 | CHO RD-HGA16 TAAR1, Fluo-8 calcium fluorescence, antagonist | inhibition, % at 3 µM | 1.5% of 360,000 active;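 active = inhibition above a per-plate cutoff, the mean inhibition of test compounds on that plate plus 3 SD, cut at about 49% in these data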;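 also: 0% = DMSO plus EC80 beta-PEA response and 100% = DMSO alone without agonist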
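test system = CHO RD-HGA16 cells bearing hTAAR1 | replication = singlicate | controls = DMSO-only wells and EC80 β-PEA-stimulated wells | reagent = EC80 β-phenethylamine stimulus | read-out basis = percent inhibition of PEA-evoked calcium signal, max/basal emission ratio | schedule = seeding 17-24 h prior, 75-min 37 °C, 30-min RT dye loading | signal = kinetic Fluo-8 calcium fluorescence measurement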
OX1R antag-1 – OX1R (human) antagonism | OX1R-expressing cells, FRET antagonist read-out | AID 485270 | inhibition, % at 6.6 µM | 1.8% of 330,000 active | O43613; in the data active = inhibition mostly above about 38%, no sharp cut-off; inactive = mostly below about 40%;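 also: 0% = agonist challenge alone and 100% = reference antagonist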
Target sequence (O43613 whole entry, looked up): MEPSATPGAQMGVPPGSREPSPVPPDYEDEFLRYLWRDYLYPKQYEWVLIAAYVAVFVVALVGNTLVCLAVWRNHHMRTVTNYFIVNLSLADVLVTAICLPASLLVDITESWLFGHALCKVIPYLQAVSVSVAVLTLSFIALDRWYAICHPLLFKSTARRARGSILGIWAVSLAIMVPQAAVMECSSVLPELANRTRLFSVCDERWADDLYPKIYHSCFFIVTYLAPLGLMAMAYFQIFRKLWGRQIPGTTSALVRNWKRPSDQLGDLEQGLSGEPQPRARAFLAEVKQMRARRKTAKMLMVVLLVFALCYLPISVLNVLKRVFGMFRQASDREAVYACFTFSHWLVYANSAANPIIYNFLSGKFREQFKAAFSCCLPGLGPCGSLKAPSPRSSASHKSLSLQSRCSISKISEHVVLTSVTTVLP
TAAR1 ag – human TAAR1 agonism. Q96RJ0. CHO RD-HGA16 TAAR1, Fluo-8 calcium fluorescence; vehicle wells 0%, saturating PEA agonist 100%. activation, % at 3 µM. 0.99% of 360,000 active. AID 624467;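 active = activation above the mean activation of all test compounds in the run plus 3 SD, cut at about 38% in these data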
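Repeats: no replicates (n 1) | Material: CHO-derived RD-HGA16 cells with stable Gα16 and human TAAR1 | Technique: Kinetic Fluo-8 calcium fluorescence | Schedule: 17-24 h seeding, 75 min 37 °C dye, 30 min RT | Evaluation: % activation from peak over basal fluorescence ratio, DMSO-to-PEA scaled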
OX1R antag-2 – human HCRTR1 antagonism; O43613; CHO/OX1R cells, Fluo-8 calcium fluorescence, orexin A; inhibition, % at 5 µM; 0.43% of 330,000 active; AID 434989;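 active = inhibition above its plate's threshold, mean inhibition of all tested compounds on the plate plus 3 SD, cut at about 37% in these data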;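 also: 0% = orexin A challenge wells and 100% = SB-334867-A antagonist wells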
GPR7 antag – blocks human GPR7 receptor signaling | GPR7-expressing cells, fluorescence antagonist assay | 1.1% of 290,000 active | P48145 | inhibition, % at 4.4 µM; in the data active = inhibition above about 16%, passing the limit was not always enough;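 also: cells stimulated with the agonist NPW; 0% = agonist with vehicle and 100% = vehicle without agonist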
OX1R Fluo8 conf – confirmation of human orexin 1 receptor antagonists. shares compounds with OX1R antag-2. CHO/OX1R cells, orexin A calcium Fluo-8 fluorescence. inhibition, % at 5 µM. 38% of 1,100 active. AID 492963; in the data active = inhibition above about 29%;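 also: 0% = agonist challenge alone and 100% = reference antagonist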
CHO Ca counter – counter-screen for OX1R antagonists: effect in parental CHO cells; shares compounds with OX1R antag-2; parental CHO-K1, ATP-induced calcium, Fluo-8 fluorescence; inhibition, % at 5.6 µM; 9.3% of 1,100 active; AID 492965;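 active = inhibition above a per-plate limit, the mean inhibition of that plate's test compounds plus 3 SD, cut at about 25% in these data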;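 also: 0% = ATP challenge with DMSO and 100% = DMSO without ATP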
OX1R HTRF conf – confirmation of human orexin 1 receptor antagonists, HTRF format | shares compounds with OX1R antag-1 | OX1R-expressing cells, HTRF antagonist assay | inhibition, % at 6.6 µM | 49% of 1,800 active | AID 492964; in the data active = inhibition above about 55%;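 also: CHO cells expressing OX1R stimulated with orexin A at about EC80; 0% = agonist challenge alone and 100% = reference antagonist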
CHO-K1 HTRF – counter-screen for OX1R antagonists: effect in parental CHO-K1 cells; shares compounds with OX1R antag-1; HTRF counterscreen; inhibition, % at 6.6 µM; 48% of 1,800 active; AID 493232; in the data active = inhibition above about 17%;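 also: 0% = agonist challenge with vehicle and 100% = vehicle alone without agonist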
* hit, by the source's call.

For C=CCNC(=O)c1ccc(Sc2ccccc2)c([N+](=O)[O-])c1 the results were CHO parental Ca -25, TAAR1 antag 8, OX1R antag-1 36, TAAR1 ag 9, OX1R antag-2 -26 and GPR7 antag 12.
Screening COc1ccc(-n2c(=S)[nH]c3cc(C(=O)Nc4ccc(C)c(F)c4)ccc3c2=O)c(OC)c1 returned CHO parental Ca 15, TAAR1 antag 13, OX1R antag-1 44, TAAR1 ag 5, OX1R antag-2 21, GPR7 antag 13, OX1R Fluo8 conf 16 and CHO Ca counter 15.
For COc1ccc2c(n1)Sc1nc3ccccc3nc1N2 the results were CHO parental Ca 24, TAAR1 antag 17, OX1R antag-1 30, TAAR1 ag 22, OX1R antag-2 35, GPR7 antag 17, OX1R Fluo8 conf 47* and CHO Ca counter 37*.
Screening COc1ccc(N2C[C@H](CSC)[C@@H](CC(=O)Nc3ccccc3)C2=O)cc1 returned TAAR1 antag -14 and TAAR1 ag 0.
`CCOc1ccccc1C(=O)Nc1cc(OC)ccc1OC` gave CHO parental Ca -2, TAAR1 antag 16, OX1R antag-1 68*, TAAR1 ag 2, OX1R antag-2 61*, GPR7 antag -10, OX1R Fluo8 conf 3, CHO Ca counter -17, OX1R HTRF conf 89* and CHO-K1 HTRF -3.
For CC1(Oc2cccc(C#N)c2)CCN(Cc2ccccc2OC(F)F)C1 (stereo not drawn) the results were TAAR1 antag 8 and TAAR1 ag 2.
`Cc1ccc2nsnc2c1S(=O)(=O)NCCc1c(C)[nH]c2ccc(F)cc12` gave CHO parental Ca -6, TAAR1 antag 11, OX1R antag-1 78*, TAAR1 ag 2, OX1R antag-2 70*, GPR7 antag 1, OX1R Fluo8 conf 38*, CHO Ca counter -4, OX1R HTRF conf 62* and CHO-K1 HTRF 5.
CCn1c2ccccc2c2nc3ccccc3nc21 was read as CHO parental Ca -5, OX1R antag-1 93*, OX1R antag-2 27, GPR7 antag -5, OX1R Fluo8 conf 43*, CHO Ca counter -11, OX1R HTRF conf 93* and CHO-K1 HTRF -6.
`COc1ccc([N+](=O)[O-])cc1NS(=O)(=O)c1cccc(C(=O)NCCCN2CCCC2=O)c1` gave CHO parental Ca 0, TAAR1 antag -7, OX1R antag-1 9, TAAR1 ag 0 and OX1R antag-2 -9.
`NNC(=O)c1nc[nH]c1C(=O)Nc1ccccc1` gave CHO parental Ca -21, TAAR1 antag -16, OX1R antag-1 51*, TAAR1 ag 3, OX1R antag-2 25, GPR7 antag -18, OX1R Fluo8 conf 8, CHO Ca counter 17, OX1R HTRF conf 23 and CHO-K1 HTRF 3.
CC(=O)Nc1ccc(S(=O)(=O)N2CCSC2c2ccccc2Cl)cc1 (stereo not drawn) was read as CHO parental Ca 22, TAAR1 antag 26, OX1R antag-1 39, TAAR1 ag 31, OX1R antag-2 26, GPR7 antag 10, OX1R Fluo8 conf 7 and CHO Ca counter 5.
`COc1cccc(-c2cc3nc(-c4ccccc4)cc(N4CCC5(CC4)OCCO5)n3n2)c1` gave CHO parental Ca -13, TAAR1 antag 33, OX1R antag-1 43*, TAAR1 ag -1, OX1R antag-2 46*, GPR7 antag -8, OX1R Fluo8 conf 18, CHO Ca counter -2, OX1R HTRF conf 53 and CHO-K1 HTRF 10.
For Cc1cc(C)nc(NC(=O)CSc2nc3ccccc3s2)n1 the results were CHO parental Ca -11, TAAR1 antag -11, OX1R antag-1 98*, TAAR1 ag 12, OX1R antag-2 43*, GPR7 antag 5, OX1R Fluo8 conf 42*, CHO Ca counter -8, OX1R HTRF conf 82* and CHO-K1 HTRF -1.
Screening CC(=O)Nc1cccc(OCC(=O)NC(C)c2ccc3ccccc3c2)c1 (stereo not drawn) returned CHO parental Ca -13, TAAR1 antag 8, OX1R antag-1 90*, TAAR1 ag -1, OX1R antag-2 51*, GPR7 antag -3, OX1R Fluo8 conf 62*, CHO Ca counter -4, OX1R HTRF conf 78* and CHO-K1 HTRF 12.
For O=C(O)C(Cc1ccccc1)N1C(=O)/C(=C/c2ccccc2)SC1=S (stereo not drawn) the results were CHO parental Ca -2, TAAR1 antag -2, OX1R antag-1 14, TAAR1 ag 3, OX1R antag-2 -4 and GPR7 antag -12.
Cc1ccc(-c2[nH]nc(N)c2N=Nc2cccc(Cl)c2C)cc1 was read as TAAR1 antag 1, TAAR1 ag 27 and GPR7 antag 8.
`Cc1ccc(S(=O)(=O)Nc2cc(C(F)(F)F)ccc2N2CCOCC2)c(C)c1` gave CHO parental Ca -35, TAAR1 antag -21, OX1R antag-1 -5, TAAR1 ag 1, OX1R antag-2 -31 and GPR7 antag -5.
Screening COc1ccccc1C(=O)Nc1ccc2nc3n(c(=O)c2c1)CCCC3 returned CHO parental Ca -1, TAAR1 antag -5, OX1R antag-1 95*, TAAR1 ag 1, OX1R antag-2 36, GPR7 antag -14, OX1R Fluo8 conf 31*, CHO Ca counter -4, OX1R HTRF conf 97* and CHO-K1 HTRF 11.
Screening Cc1ccc(CNC(=O)C(=O)NCC2CCCN2S(=O)(=O)c2cccs2)cc1 (stereo not drawn) returned CHO parental Ca -26, TAAR1 antag -21, OX1R antag-1 20, TAAR1 ag 0 and OX1R antag-2 -34.
For CC(=O)Cc1nsc(NC(=O)c2ccc(-c3ccccc3Cl)o2)n1 the results were CHO parental Ca -26, TAAR1 antag 6, OX1R antag-1 80*, TAAR1 ag 6, OX1R antag-2 61*, GPR7 antag -2, OX1R Fluo8 conf 3, CHO Ca counter 8, OX1R HTRF conf 40 and CHO-K1 HTRF 7.
For CCCCCCCCn1c(=O)c(C(=O)OC)c(N)c2ccccc21 the results were CHO parental Ca -4, TAAR1 antag 16, OX1R antag-1 26, TAAR1 ag 11, OX1R antag-2 25, GPR7 antag -8, OX1R Fluo8 conf 19 and CHO Ca counter 35*.

Screens as filed in PubChem.
